These results are taken from PubChem BioAssay AID1267 (The Scripps Research Institute Molecular Screening Center, 2008).

Among all 1,200 compounds or so, about 770 (64%) were called active.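 How the source made its calls: active means percent activation of the STAT3 luciferase reporter above a set limit taken from the earlier primary screen (cut at about 130% in these data); inactive means the rest.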 So high a share suggests a set chosen from earlier hits. A selection follows.

The nature of the test: STAT3 reporter potentiators, retest of hits, confirmation, U3A cells, luciferase, luminescence (AID 1267).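 Further: 0% = background signal of medium plus substrate and 100% = median of IL-6 with DMSO wells.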 Particulars: IL-6 potentiation, at 5.7 µM, stronger effect = higher value, 100 means same as IL-6 alone, U3A cells lack STAT1. The method in brief: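 assay system = STAT1-null U3A cells carrying STAT3-luciferase reporter | also added = IL-6 stimulus at 33 ng/mL final | dosing = 5.7 µM single dose | times = compound 1 h and IL-6 6 h, 37 °C | detection = luminescence | measure = % potentiation versus median IL-6 plus DMSO wells, background-subtracted | control set = IL-6 + DMSO wells, media-only blank | replicates = triplicate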
In the case of `Cc1ccc(N=Nc2c(C)[nH]n(-c3ccccc3)c2=O)cc1`, the potentiation (% of control) is 147% (active).

In the case of `CCSc1nnc(-c2cc3c(s2)-c2ccccc2CC3)o1`, the potentiation (% of control) is 162% (active).

Turning to `c1ccc(-c2cn3c(n2)CCc2ccc4cccnc4c2-3)cc1`, the potentiation (% of control) was 139% (active). Next, `CC(C)CNC(=O)COC(=O)/C=C/c1ccccc1[N+](=O)[O-]`: 126% (inactive); `CSCCC(NC(=O)c1ccco1)C(=O)OCC(=O)Nc1ncc(Cl)c(C)c1Cl` (stereo not given): 124% (inactive); `OC(COc1ccc2ccccc2c1)CN1CCOCC1` (stereo not given): 157% (active).

For `O=[N+]([O-])c1ccc(N2CCN(S(=O)(=O)c3ccc4ccccc4c3)CC2)cc1NCc1ccco1`, the potentiation (% of control) was 123% (inactive). Next, `CSc1nc2sc3c(c2c(=O)[nH]1)CCc1ccccc1-3`: 142% (active); `Cc1csc2ncc(C(=O)N(Cc3ccccc3)c3ccccn3)c(=O)n12`: 111% (inactive); `Cc1ccc(NC(=O)c2cc([N+](=O)[O-])ccc2Cl)c(O)c1`: 158% (active). For the compound `COc1ccc(-c2c3c(=O)n(C)c(=O)n(C)c3cn2-c2cccc(OC)c2)cc1`, the potentiation (% of control) was 158% (active). Regarding `Cc1ccc(S(=O)(=O)Nc2nc3ccccc3nc2N2CCc3ccccc3C2)cc1`, the potentiation (% of control) was 124% (inactive). As to `CCn1c(SCC(=O)N/N=C/C=C/c2ccccc2[N+](=O)[O-])nnc1-c1ccccc1`, the potentiation (% of control) was 137% (active). Consider `Cc1ccc(C2=NN(C)c3nc4ccccc4n3C2)cc1`, for which the potentiation (% of control) is 151% (active).

As for `O=C(Cc1c[nH]c2ccccc12)OCCOC(=O)Cc1c[nH]c2ccccc12`, the potentiation (% of control) was 121% (inactive). As for `Oc1c(C=Nc2cccc3nsnc23)ccc2ccccc12`, the figure is 129% (inactive); as for `C=CCn1c(-c2ccccc2OCC)n[nH]c1=S`, 178% (active); as for `N#Cc1ccccc1NC(=O)COc1c(Br)cc(Br)c2cccnc12`, 162% (active). As for `Cc1cccc(C(=O)N2CCc3c([nH]c4ccccc34)C2CC(C)C)n1` (stereo not given), the figure is 159% (active); as for `CCOC(=O)c1c(-c2cccc(C)c2)csc1NC(=O)c1c(-c2ccccc2)noc1C`, 122% (inactive). As for `Oc1cccc(C2c3[nH]c4ccccc4c3CCN2Cc2cnn(-c3ccccc3)c2)c1` (stereo not given), the figure is 137% (active). As for `COCCCNc1nc2c(-c3cccc(C(F)(F)F)c3)nnn2c2ccccc12`, the potentiation (% of control) was 134% (active). As for `COc1ccc(C2c3[nH]c4ccccc4c3CCN2CCCn2cccn2)cc1C` (stereo not given), the potentiation (% of control) is 142% (active). Next, `Cc1ccc(/C=N/NC(=O)COc2ccccc2-c2ccccc2)cc1`: 135% (active). Next, `CCOC(=O)C1CCN(c2ncnc3c2oc2ccc(Br)cc23)CC1`: 138% (active); `CSc1nc(N(C)NC(=O)c2cccc(C)c2)c2ccccc2n1`: 112% (inactive). Next, `O=C(O)CSCc1nc2ccccc2s1`: 154% (active); `O=C(Nc1cc(C(F)(F)F)ccc1Cl)c1cc(C2CC2)on1`: 145% (active). Regarding `COc1cc(NS(=O)(=O)c2ccc(N/C=C(\C=O)c3nc4cc(Cl)ccc4o3)cc2)nc(OC)n1`, the potentiation (% of control) is 144% (active). Take `Cn1nc(-c2ccc(Cl)cc2)c2cc(C(=O)NCc3ccco3)sc21`: the potentiation (% of control) was 153% (active). Next, `CCNCc1cc2cc(C)ccc2[nH]c1=O`: 120% (inactive); `CN1CCN(c2ccc([N+](=O)[O-])c(Sc3nc4ccccc4[nH]3)c2)CC1`: 107% (inactive); `COc1ccc(/C=N/Nc2ncnc3sc4c(c23)CCCC4)cc1O`: 114% (inactive). As for `C/C(=N\NC(=O)CNc1cccc2ccccc12)c1ccc(Br)s1`, the figure is 98.2% (inactive); as for `COC(=O)c1[nH]c2ccccc2c1NC(=O)CN1CCCc2ccccc21`, 153% (active); as for `O=C(NCc1ccco1)c1cccn2c(=O)c3c4c(sc3nc12)CCCC4`, 128% (inactive). Next, `Cc1ccc(-c2cc(C(=O)Nc3nn[nH]n3)c3ccccc3n2)c(C)c1`: 121% (inactive).

In the case of `COc1ccccc1-c1nnc(SCC(=O)N2CC(C)CC(C)C2)o1` (stereo not given), the potentiation (% of control) was 117% (inactive). Regarding `O=C(O)CS/C(=C\c1ccc(F)cc1)c1nc2ccccc2s1`, the potentiation (% of control) was 132% (inactive). Regarding `Cc1ccc(Nc2nc(-c3sc(NC(=O)c4ccccc4)nc3C)cs2)cc1`, the potentiation (% of control) was 122% (inactive). With `Cc1nc(N=C(N)N)nc2c(C)cccc12`, the potentiation (% of control) was 172% (active). Next, `C=CCCC(=O)Nc1nc(C)c(-c2csc(Nc3ccc(Cl)cc3)n2)s1`: 135% (active); `Cn1cccc1C(=O)Nc1nccs1`: 132% (inactive); `Cc1nc2ccccc2cc1O`: 146% (active). As for `COc1ccc([N+](=O)[O-])cc1C1NN=C(c2cccc3ccccc23)S1` (stereo not given), the figure is 138% (active); as for `COc1cc(OC)cc(C(=O)N[C@H](C(=O)Nc2nc3ccccc3[nH]2)C(C)C)c1`, 108% (inactive). Next, `O=C1CCCN1CCCNc1ncnc2c1[nH]c1ccccc12`: 144% (active). As for `CCOC(=O)CN(C)Cc1c[nH]c2ccccc12`, the potentiation (% of control) was 157% (active). `Cc1cccc(N(CC(=O)N=Nc2c(O)[nH]c3ccccc23)S(C)(=O)=O)c1C`: the potentiation (% of control) was 129% (inactive). Next, `O=C(C1CCN(S(=O)(=O)Cc2ccccc2)CC1)N1CCCc2ccccc21`: 118% (inactive). Next, `CCOc1ccc(C2c3[nH]c4ccccc4c3CCN2Cc2cn(CC)nc2C)cc1` (stereo not given): 143% (active); `COc1ccc(C)cc1NC(=O)c1[nH]c(C)c(C(C)=O)c1C`: 144% (active). Next, `COc1ccccc1N1CCN(C(=O)c2cc3c(-c4ccc(Cl)cc4)nn(C)c3s2)CC1`: 125% (inactive); `N#Cc1c(C(F)(F)F)cc(-c2ccc(Cl)cc2)nc1SCC(=O)O`: 159% (active); `NC(=O)CSc1c[nH]c2ccccc12`: 165% (active). Turning to `COC(=O)c1[nH]c2ccccc2c1NS(=O)(=O)c1ccc(OC)cc1OC`, the potentiation (% of control) was 116% (inactive). Next, `CC(=O)Nc1ccc(NC(=O)COc2ccccc2C(=O)Nc2cccc(Cl)c2Cl)cc1`: 143% (active); `COc1nc(N=C(N)N)nc2c(C)cccc12`: 144% (active); `COC(=O)c1[nH]c2cccc(C)c2c1NC(=O)CN1CCCc2ccccc21`: 128% (inactive). Next, `COc1ccc(NC(=O)ON=C2c3ccccc3-c3ccccc32)cc1`: 121% (inactive); `O=c1[nH]c(CSc2ncc(-c3ccc(F)cc3)n2Cc2ccco2)nc2ccccc12`: 122% (inactive). Turning to `COc1ccc(Cl)cc1NC(=O)c1oc(C)nc1C`, the potentiation (% of control) was 147% (active). As for `CCCCC(=O)Nc1nc(C)c(-c2csc(Nc3ccc(Cl)cc3)n2)s1`, the figure is 133% (inactive).

Take `Cc1cccc(C(=O)Nc2nnc(Cc3c[nH]c4ccccc34)s2)c1`: the potentiation (% of control) is 150% (active).

In the case of `C/C(=N\c1nc2ccccc2n1C)c1cc(Cl)ccc1O`, the potentiation (% of control) was 118% (inactive).

As for `CCCS(=O)(=O)Nc1c(C(=O)O)[nH]c2ccccc12`, the potentiation (% of control) was 170% (active). Next, `Fc1ccc2nc(-c3ccccc3)nc(SCc3nnc(-c4ccccc4)o3)c2c1`: 132% (inactive); `CCOC(=O)N1CCN(CC(=O)Nc2cc(C)nn2-c2nc3ccccc3s2)CC1`: 140% (active). As for `COc1cccc(/C=C(/CC(=O)Nc2ccc(N3CCOCC3)cc2)c2nc3ccccc3s2)c1`, the figure is 146% (active). On to `COc1ccccc1-c1nnc(NC(=O)c2ccc3ncsc3c2)o1`, for which the potentiation (% of control) is 147% (active). Next, `Oc1cccc2ccc(/C=C/c3ccc(Br)s3)nc12`: 169% (active). On to `COc1ccccc1C1C2=C(COC2=O)Nc2cc3c(cc21)OCO3` (stereo not given), for which the potentiation (% of control) was 124% (inactive). Turning to `CN1C(=O)/C(=C\c2cc(Br)cs2)c2ccccc21`, the potentiation (% of control) is 190% (active). As for `COc1cccc(NC(=S)C(C#N)=C2N(C)c3ccccc3N2C)c1`, the figure is 122% (inactive); as for `Cc1ccc(OCc2nnc(SC3CCc4ccccc4C3=O)n2C)cc1` (stereo not given), 151% (active).
